Results on 25 compounds are retold here after PubChem BioAssay.

Assay [1] can be described thus: S. cerevisiae growth inhibition in permissive medium (OD615), pilot counter-assay for S. cerevisiae lifespan shortening project, permissive growth control (AID 705;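 active = growth inhibition above 25% in both replicates, a cutoff set 3 SD above the mean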). As to conditions: OD615, 24 h, at 10 µM, stronger effect = higher value. The gist of the method: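 assay system = Saccharomyces cerevisiae strain carrying genetically modified DeaD replicative-lifespan system | medium = SC raffinose/galactose permissive medium | dosing = 10 µM single dose, 0.25% DMSO | schedule = 24 h compound exposure at 30 °C after 4 h pre-growth | measured by = OD at 615 nm | read-out basis = growth inhibition from lowered OD615 after 24 h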

Assay [2] can be described thus: S. cerevisiae growth inhibition in restrictive medium, OD615, pilot screen, restrictive growth control, yeast lifespan reduction project (AID 706;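 active = growth inhibition above a set limit, 3 SD over mean compound inhibition, in both replicates, cut at about 43% in these data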;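 note: modified DeaD lifespan yeast strain shifted to restrictive glucose medium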). As to conditions: OD615, 48 h, at 10 µM, stronger effect = higher value. In short, it runs like this:
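Buffer or medium: CSMM-D glucose medium. Material: genetically modified Saccharomyces cerevisiae, DeaD replicative lifespan assay strain. Times: 48 h compound exposure at 30 °C. Measured by: optical density at 615 nm.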

Assay [3] can be described thus: doxorubicin toxicity protection in MRP-1 cells – H69AR cells, CellTiter-Glo, duplicate, MRP-1 activator project, pilot screen (AID 807;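 active = viability increase at or above a cutoff of the median across tested compounds plus 3 SD, cut at about 8.5% in these data, passing the limit was not always enough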;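 note: compound pretreatment 18-22 h then 72 h combined with doxorubicin; 0% = doxorubicin alone and 100% = vehicle without doxorubicin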). As to conditions: H69AR viability with doxorubicin, CellTiter-Glo luminescence; at 10 µM; stronger effect = higher value.
Assay [4] in a line: viability of HCT116 without oncogenic beta-catenin – human colon tumor cells, pilot screen (AID 823;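 active = cell viability at or below a set limit in both duplicate runs, the limit being the all-compound median minus 4 SD, cut at about 23% in these data, passing the limit was not always enough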;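 note: 0% = wells killed by 20 µM Hyamine and 100% = untreated DMSO cell wells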). As to conditions: HCT116 beta-catenin knockout viability, CellTiter-Glo, 60 h; at 10 µM; stronger effect = lower value.
The nature of assay [5]: viability of PTEN-null HCT116 cells – cell-based, HCT116 clonal line, CellTiter-Glo, pilot screen (AID 824).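 Note: 0% = 20 µM Hyamine control and 100% = vehicle cell control.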 Particulars: HCT116 PTEN-deleted viability, 60 h, at 10 µM, stronger effect = lower value.
The nature of assay [6]: RAM pathway blockade in budding yeast – dse1pr::URA3 reporter, 5-FOA selection, pilot screen (AID 869;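 active = inhibition over a set limit, the all-compound mean plus 3 SD, in both replicate runs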;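 note: 0% = DMSO wells with no growth and 100% = 10 µM 1-NA-PP1 with full growth; RAM network block rescues cells from 5-FOA so hits raise OD615 growth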). As to conditions: S. cerevisiae dse1pr::URA3 5-FOA growth, OD615, 2 d; at 10 µM; stronger effect = higher value; strain carries analog-sensitive mutant Cbk1 kinase.
Assay [7] in a line: RAM signaling pathway blockade in yeast – S. cerevisiae, Pdr1DBD-CYC8 efflux-inhibited sensitized strain, primary screen (AID 1298;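 active = RAM network inhibition above 8.4% in each of two replicates, 3 SD over the compound average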;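 note: 0% = DMSO untreated cells without growth and 100% = 10 µM 1-NA-PP1 full growth; higher means more yeast growth rescued from 5-FOA killing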). Particulars: S. cerevisiae cbk1-as DSE1-URA3 strain, 5-FOA growth OD615, 2 d; at 50 µM; stronger effect = higher value.

Values without a mark were called inactive. Results filed as inconclusive are left out. Calls of active or inactive are those of the source.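 Rule for the calls, unless noted: active = viability at or below 27.92% in each of two runs, the all-compound median minus 4 SD; inconclusive = no clear call, values can overlap the other calls; inactive = the rest.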

For `CCCn1cc(S(=O)(=O)CC(=O)Nc2ccc(OC)cc2OC)c2ccccc21`, the growth inhibition is -7.84% in assay [1] and 6.44% in assay [2]. For the same compound, in assay [3], the viability increase was -1.59%. Also, the viability in assay [4] is 97.9%; in assay [5] it was 96.4%. The inhibition in assay [6] was 2.81%. Also, the RAM network inhibition in assay [7] is -0.12%.

In the case of `O=C(OCCOCCN=C1NS(=O)(=O)c2ccccc21)C1CC(=O)N(c2ccccc2)C1` (stereo not given), the values for the growth inhibition in assay [1] and in assay [2] were 4.05% and 5.13%, respectively. Besides, the viability increase in assay [3] is -1.16%. Further, the viability in assay [4] was 100%; in assay [5] it was 87.3%. For the same compound, the inhibition in assay [6] was 2.11%. The RAM network inhibition in assay [7] was 1.23%.

`Cc1cc(Nc2cc(C)on2)n2ncnc2n1`: the growth inhibition is 2.33% in assay [1] and -10% in assay [2]. Moreover, the viability increase in assay [3] is -1.14%. The viability was 106% in assay [4] and 99.8% in assay [5]. Besides, the inhibition in assay [6] is 0.195%. The RAM network inhibition in assay [7] was 2.24%.

`CCOC(=O)Cc1csc(SCn2nnc3ccccc3c2=O)n1`: the growth inhibition in assay [1] was -8.4%; in assay [2] it was -9.13%. For the same compound, the viability increase in assay [3] was 0.7%. Further, the viability in assay [4] and in assay [5] was 94.8% throughout. The inhibition in assay [6] is 2.31%. For the same compound, in assay [7], the RAM network inhibition is 1.31%.

Turning to `Cc1nnc2ccc(N3CCN(C(=O)c4ccccc4)CC3)nn12`, the growth inhibition in assay [1] is -4.49%; in assay [2], 5.48%. For the same compound, the viability increase in assay [3] was 0.13%. The viability in assay [4] is 98.9%; in assay [5], 95.2%. Further, in assay [6], the inhibition is 1.42%. In addition, the RAM network inhibition in assay [7] was 2.92%.

`COc1ccc(C)cc1NC(=O)CSc1nnc(-c2ccc(C)cc2)o1`: the growth inhibition in assay [1] is -8.71%; in assay [2], 30.3%. Further, in assay [3], the viability increase was 1.15%. For the same compound, the viability in assay [4] was 91.9%; in assay [5], 86.8%. The inhibition in assay [6] was 2.09%. Besides, the RAM network inhibition in assay [7] was 5.49%.

On to `CCc1nnc(NC(=O)CCC(=O)O)s1`, for which the growth inhibition was -7.04% in assay [1] and -5.46% in assay [2]. For the same compound, in assay [3], the viability increase was 0.56%. The figures for the viability in assay [4] and in assay [5] were 98.3% and 96.3%, respectively. Further, the inhibition in assay [6] is 0.815%. Moreover, in assay [7], the RAM network inhibition was 2.03%.

For `Cc1ccc(C2CC(c3cccc(C)c3)n3nc(N)nc3N2)cc1` (stereo not given), the growth inhibition in assay [1] was -0.275%; in assay [2], 16.7%. For the same compound, in assay [3], the viability increase is -3.52%. Also, the viability in assay [4] was 89.6%; in assay [5] it was 81%. Further, the inhibition in assay [6] is 1.81%. Also, the RAM network inhibition in assay [7] was 1.43%.

Take `Cc1ccc(O)c(C(=O)CC(=O)c2cccc(F)c2)c1`: the results for the growth inhibition in assay [1] and in assay [2] were 35.8% (active) and 50% (active), respectively. Moreover, the viability increase in assay [3] was -7.04%. The viability in assay [4] is 40.6%; in assay [5], 47.4%. The inhibition in assay [6] is -0.695%. The RAM network inhibition in assay [7] is -1.45%.

Regarding `O=C1CCCC2=C1C1(O)C(=O)c3ccccc3C1(O)O2` (stereo not given), the growth inhibition in assay [1] is -7.89%; in assay [2] it was -16%. Further, the viability increase in assay [3] was -4.62%. The viability in assay [4] is 89.4%; in assay [5], 88.7%. Besides, in assay [6], the inhibition is 1.28%. Further, in assay [7], the RAM network inhibition was 1.91%.

`O=C(OC1CCCCC1)c1ccc(NC(=O)c2ccco2)cc1`: the growth inhibition in assay [1] was -1.26%; in assay [2] it was -7.55%. Further, in assay [3], the viability increase was -2.73%. The figures for the viability in assay [4] and in assay [5] were 70.1% and 77.5%, respectively. For the same compound, the inhibition in assay [6] is 0.87%. Moreover, the RAM network inhibition in assay [7] is 2.81%.

With `COC(=O)COC(=O)c1ccc(Oc2nc(OC)nc(N(C)C)n2)cc1`, the growth inhibition in assay [1] is -10.3%; in assay [2], -13.7%. Besides, in assay [3], the viability increase was 0.83%. For the same compound, the figures for the viability in assay [4] and in assay [5] were 103% and 104%, respectively. In addition, the inhibition in assay [6] was 1.35%. Further, in assay [7], the RAM network inhibition is 2.76%.

For the compound `CCCCNc1cc(=O)n(C)c(=O)[nH]1`, the values for the growth inhibition in assay [1] and in assay [2] were -12.2% and -4.46%, respectively. The viability increase in assay [3] was -0.6%. For the same compound, the viability is 104% in assay [4] and 96.5% in assay [5]. Besides, the inhibition in assay [6] is 1.55%. In assay [7], the RAM network inhibition was 2.98%.

For `CCN(CC)P1(=O)OC(c2cc(OC)c(OC)c(OC)c2)=Nc2c1c(C)nn2-c1ccccc1` (stereo not given), the values for the growth inhibition in assay [1] and in assay [2] were -7.12% and -13.3%, respectively. Moreover, the viability increase in assay [3] was -2.38%. For the same compound, the viability in assay [4] is 95.8%; in assay [5], 92.8%. Also, the inhibition in assay [6] is 1.87%. Besides, in assay [7], the RAM network inhibition was 2.4%.

Take `O=C1C2CCCN2C(c2ccc(F)cc2)N1c1cccc(Cl)c1` (stereo not given): the figures for the growth inhibition in assay [1] and in assay [2] were -1.56% and 0.01%, respectively. In assay [3], the viability increase was -0.91%. The viability in assay [4] was 102%; in assay [5], 99.6%. Besides, the inhibition in assay [6] was 0.63%. Besides, the RAM network inhibition in assay [7] was 2.38%.

Consider `CCOc1nonc1C(=N)/C(C(C)=O)=C(\C)O`, for which the growth inhibition in assay [1] is -12.6%; in assay [2], -12.1%. Moreover, the viability increase in assay [3] is -1.06%. The viability in assay [4] is 104%; in assay [5], 98%. In assay [6], the inhibition is 1.42%. In assay [7], the RAM network inhibition is -0.48%.

On to `CC(c1cccnc1)N(CCN(C)C)C(=O)Nc1ccc(Cl)c(Cl)c1` (stereo not given), for which the growth inhibition in assay [1] is -5.64%; in assay [2], -0.46%. Besides, the viability increase in assay [3] is -3.34%. The viability in assay [4] was 88.9%; in assay [5], 84.4%. For the same compound, the inhibition in assay [6] is 1.33%. Further, the RAM network inhibition in assay [7] is 5.39%.

Consider `COCCOC(=O)C1=C(C)NC2=C(C(=O)CC(C)(C)C2)C1c1ccc(N(C)C)cc1` (stereo not given), for which the growth inhibition is -16.1% in assay [1] and -21.2% in assay [2]. Moreover, in assay [3], the viability increase is -0.49%. For the same compound, the figures for the viability in assay [4] and in assay [5] were 97.4% and 98.3%, respectively. Besides, the inhibition in assay [6] is -0.03%. Besides, the RAM network inhibition in assay [7] was 3.6%.

As for `CCc1ccc(NC(=O)c2ccc3c(c2)C(=O)N(Cc2ccco2)C3=O)cc1`, the growth inhibition is -3.35% in assay [1] and 7.26% in assay [2]. For the same compound, in assay [3], the viability increase was -2.41%. In addition, the viability in assay [4] was 93.6%; in assay [5], 89.6%. Besides, the inhibition in assay [6] is 0.185%. In addition, the RAM network inhibition in assay [7] was 1.5%.

Take `Cc1cc2cc(CNC(=O)c3ccc(Br)o3)ccc2n1C`: the growth inhibition was -9.25% in assay [1] and -10.3% in assay [2]. For the same compound, the viability increase in assay [3] is -2.79%. The viability in assay [4] is 94.2%; in assay [5], 92.1%. Further, the inhibition in assay [6] was 1.93%. Besides, the RAM network inhibition in assay [7] is 9.25%.

Take `CC(=O)c1ccc(OCC(O)CN2CCN(Cc3ccccc3)CC2)cc1` (stereo not given): the growth inhibition in assay [1] is -6.49%; in assay [2] it was 4.36%. In addition, the viability increase in assay [3] is -1.36%. In addition, the viability in assay [4] is 101%; in assay [5] it was 92.1%. Moreover, in assay [6], the inhibition was -0.305%. Further, the RAM network inhibition in assay [7] is 0.94%.

For the compound `COCCn1c(=O)[nH]c2cc(C(=O)NCC3CCCO3)ccc2c1=O` (stereo not given), the results for the growth inhibition in assay [1] and in assay [2] were -6.33% and -1.18%, respectively. For the same compound, the viability increase in assay [3] is -0.04%. For the same compound, the viability in assay [4] is 100%; in assay [5] it was 95.2%. Besides, in assay [6], the inhibition is 1.23%. For the same compound, the RAM network inhibition in assay [7] was 1.45%.

Take `CCC(C(=O)OC)n1cnc2c(nnn2-c2cccc(Cl)c2)c1=O` (stereo not given): the growth inhibition is -3.35% in assay [1] and -0.405% in assay [2]. Besides, the viability increase in assay [3] was 1.21%. For the same compound, the values for the viability in assay [4] and in assay [5] were 100% and 92.1%, respectively. Besides, the inhibition in assay [6] was 0.145%. For the same compound, the RAM network inhibition in assay [7] is 4.91%.

Turning to `Cn1c(C(=O)N2CCN(Cc3ccc4c(c3)OCO4)CC2)cc2c(=O)n(C)c3ccccc3c21`, the growth inhibition in assay [1] is -1.14%; in assay [2] it was 0.725%. For the same compound, the viability increase in assay [3] was -1.54%. The viability was 67.9% in assay [4] and 71.9% in assay [5]. The inhibition in assay [6] was 3.29%. Moreover, the RAM network inhibition in assay [7] was 0.67%.

Regarding `CC(=O)c1ccc(OCC(O)CN2C(C)CCCC2C)cc1` (stereo not given), the growth inhibition in assay [1] is -1.28%; in assay [2], -5.97%. The viability increase in assay [3] was -0.1%. Moreover, the viability in assay [4] is 97.8%; in assay [5], 98.1%. Besides, in assay [6], the inhibition was 0.78%. For the same compound, the RAM network inhibition in assay [7] was 1.46%.
